Assay results from ChEMBL document CHEMBL5247575 (J Med Chem, 2018).

Assays:
[1] = test system: Bacteria; test: Inhibition of bacteria KPC-2 assessed as half life using nitrocefin as substrate
[2] = test system: Escherichia coli; test: Synergistic antibacterial activity against Escherichia coli DH10B assessed as cefepime MIC at 4 ug/ml by broth microdilution method; format: functional; details: dose 4 µg/ml
[3] = test system: Acinetobacter baumannii; test: Synergistic antibacterial activity against ADC deleted Acinetobacter baumannii assessed as cefepime MIC at 4 ug/ml by broth microdilution method; format: functional; details: dose 4 µg/ml
[4] = test system: Klebsiella pneumoniae; test: Synergistic antibacterial activity against Klebsiella pneumoniae 935/1884 producing KPC-3 assessed as cefepime MIC at 4 ug/ml by broth microdilution method; format: functional; details: dose 4 µg/ml
[5] = test system: Klebsiella pneumoniae; test: Synergistic antibacterial activity against Klebsiella pneumoniae 761/1723 producing KPC-3 assessed as cefepime MIC at 4 ug/ml by broth microdilution method; format: functional; details: dose 4 µg/ml
Procedure, shortened: (§1)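 Broth microdilution per CLSI guidelines, using custom frozen panels. […] Each partner drug was also tested alone. MICs were run in triplicate and the modal value is reported.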

[6] = test system: Klebsiella pneumoniae; test: Synergistic antibacterial activity against Klebsiella pneumoniae CAV 1636 producing OXA-181 assessed as cefepime MIC at 4 ug/ml by broth microdilution method; format: functional; details: dose 4 µg/ml
[7] = test system: Klebsiella pneumoniae; test: Synergistic antibacterial activity against Klebsiella pneumoniae CAV 1543 producing OXA-48 assessed as cefepime MIC at 4 ug/ml by broth microdilution method; format: functional; details: dose 4 µg/ml
[8] = test system: Klebsiella pneumoniae; test: Synergistic antibacterial activity against Klebsiella pneumoniae NY BS producing OXA-232 assessed as cefepime MIC at 4 ug/ml by broth microdilution method; format: functional; details: dose 4 µg/ml
[9] = test system: Pseudomonas aeruginosa; test: Synergistic antibacterial activity against Pseudomonas aeruginosa 795 assessed as cefepime MIC at 4 ug/ml by broth microdilution method; format: functional; details: dose 4 µg/ml
[10] = test system: Acinetobacter baumannii; test: Synergistic antibacterial activity against Acinetobacter baumannii PR381 producing OXA-24/40 assessed as cefepime MIC at 4 ug/ml by broth microdilution method; format: functional; details: dose 4 µg/ml
[11] = test system: Acinetobacter baumannii; test: Synergistic antibacterial activity against Acinetobacter baumannii PR476 producing OXA-24/40 assessed as cefepime MIC at 4 ug/ml by broth microdilution method; format: functional; details: dose 4 µg/ml
[12] = test system: Escherichia coli; test: Synergistic antibacterial activity against Escherichia coli DH10B transfected with pBR322-catI-KPC-2 assessed as cefepime MIC at 8 ug/ml by broth microdilution method; format: functional; details: dose 8 µg/ml; procedure, shortened: as §1
[13] = test system: Klebsiella pneumoniae; test: Synergistic antibacterial activity against Klebsiella pneumoniae 729/1679 producing KPC-3 assessed as cefepime MIC at 8 ug/ml by broth microdilution method; format: functional; details: dose 8 µg/ml; procedure, shortened: as §1
[14] = test system: Klebsiella pneumoniae; test: Synergistic antibacterial activity against Klebsiella pneumoniae 935/1884 producing KPC-3 assessed as cefepime MIC at 8 ug/ml by broth microdilution method; format: functional; details: dose 8 µg/ml
[15] = test system: Klebsiella pneumoniae; test: Synergistic antibacterial activity against Klebsiella pneumoniae 11978 producing OXA-48 assessed as cefepime MIC at 8 ug/ml by broth microdilution method; format: functional; details: dose 8 µg/ml; procedure, shortened: as §1
[16] = test system: Klebsiella pneumoniae; test: Synergistic antibacterial activity against Klebsiella pneumoniae CAV 1636 producing OXA-181 assessed as cefepime MIC at 8 ug/ml by broth microdilution method; format: functional; details: dose 8 µg/ml
[17] = test system: Klebsiella pneumoniae; test: Synergistic antibacterial activity against Klebsiella pneumoniae jefferson 1775 producing OXA-48 assessed as cefepime MIC at 8 ug/ml by broth microdilution method; format: functional; details: dose 8 µg/ml
[18] = test system: Acinetobacter baumannii; test: Synergistic antibacterial activity against Acinetobacter baumannii PR319 producing OXA-23/24/40 assessed as cefepime MIC at 8 ug/ml by broth microdilution method; format: functional; details: dose 8 µg/ml
[19] = test system: Acinetobacter baumannii; test: Synergistic antibacterial activity against Acinetobacter baumannii PR323 producing OXA-24/40 assessed as cefepime MIC at 8 ug/ml by broth microdilution method; format: functional; details: dose 8 µg/ml
[20] = test system: Acinetobacter baumannii; test: Synergistic antibacterial activity against Acinetobacter baumannii PR408 producing OXA-24/40 assessed as cefepime MIC at 8 ug/ml by broth microdilution method; format: functional; details: dose 8 µg/ml
[21] = test system: Acinetobacter baumannii; test: Synergistic antibacterial activity against Acinetobacter baumannii PR474 producing OXA-23/24/40 assessed as cefepime MIC at 8 ug/ml by broth microdilution method; format: functional; details: dose 8 µg/ml
[22] = test system: Escherichia coli; test: Synergistic antibacterial activity against Escherichia coli DH10B transfected with pBR322-catI-KPC-2 assessed as meropenem MIC at 4 ug/ml by broth microdilution method; format: functional; details: dose 4 µg/ml; procedure, shortened: as §1
[23] = test system: Escherichia coli; test: Synergistic antibacterial activity against Escherichia coli DH10B transfected with pBC SK (-) KPC-3 assessed as meropenem MIC at 4 ug/ml by broth microdilution method; format: functional; details: dose 4 µg/ml
[24] = test system: Escherichia coli; test: Synergistic antibacterial activity against Escherichia coli DH10B transfected with pBC SK (-) OXA-48 assessed as meropenem MIC at 4 ug/ml by broth microdilution method; format: functional; details: dose 4 µg/ml; procedure, shortened: as §1
[25] = test system: Klebsiella pneumoniae; test: Synergistic antibacterial activity against Klebsiella pneumoniae 1084/1957 producing KPC-3 assessed as meropenem MIC at 4 ug/ml by broth microdilution method; format: functional; details: dose 4 µg/ml; procedure, shortened: as §1
[26] = test system: Klebsiella pneumoniae; test: Synergistic antibacterial activity against Klebsiella pneumoniae 1108/1989 producing KPC-3 assessed as meropenem MIC at 4 ug/ml by broth microdilution method; format: functional; details: dose 4 µg/ml; procedure, shortened: as §1
[27] = test system: Klebsiella pneumoniae; test: Synergistic antibacterial activity against Klebsiella pneumoniae 1398/2291 producing KPC-3 assessed as meropenem MIC at 4 ug/ml by broth microdilution method; format: functional; details: dose 4 µg/ml; procedure, shortened: as §1
[28] = test system: Pseudomonas aeruginosa; test: Synergistic antibacterial activity against Pseudomonas aeruginosa 839 assessed as meropenem MIC at 4 ug/ml by broth microdilution method; format: functional; details: dose 4 µg/ml
[29] = test system: Acinetobacter baumannii; test: Synergistic antibacterial activity against Acinetobacter baumannii PR420 producing OXA-23/24/40 assessed as meropenem MIC at 4 ug/ml by broth microdilution method; format: functional; details: dose 4 µg/ml
[30] = test system: Acinetobacter baumannii; test: Synergistic antibacterial activity against Acinetobacter baumannii PR448 producing OXA-23 assessed as meropenem MIC at 4 ug/ml by broth microdilution method; format: functional; details: dose 4 µg/ml
[31] = test system: Klebsiella pneumoniae; test: Synergistic antibacterial activity against Klebsiella pneumoniae 729/1679 producing KPC-3 assessed as meropenem MIC at 8 ug/ml by broth microdilution method; format: functional; details: dose 8 µg/ml; procedure, shortened: as §1
[32] = test system: Klebsiella pneumoniae; test: Synergistic antibacterial activity against Klebsiella pneumoniae 1398/2291 producing KPC-3 assessed as meropenem MIC at 8 ug/ml by broth microdilution method; format: functional; details: dose 8 µg/ml; procedure, shortened: as §1
[33] = test system: Klebsiella pneumoniae; test: Synergistic antibacterial activity against Klebsiella pneumoniae 761/1723 producing KPC-3 assessed as meropenem MIC at 8 ug/ml by broth microdilution method; format: functional; details: dose 8 µg/ml
[34] = test system: Klebsiella pneumoniae; test: Synergistic antibacterial activity against Klebsiella pneumoniae 1354/2241 producing KPC-3 assessed as meropenem MIC at 8 ug/ml by broth microdilution method; format: functional; details: dose 8 µg/ml; procedure, shortened: as §1
[35] = test system: Klebsiella pneumoniae; test: Synergistic antibacterial activity against Klebsiella pneumoniae CAV 1636 producing OXA-181 assessed as meropenem MIC at 8 ug/ml by broth microdilution method; format: functional; details: dose 8 µg/ml
[36] = test system: Klebsiella pneumoniae; test: Synergistic antibacterial activity against Klebsiella pneumoniae NY BS producing OXA-232 assessed as meropenem MIC at 8 ug/ml by broth microdilution method; format: functional; details: dose 8 µg/ml
[37] = test system: Klebsiella pneumoniae; test: Synergistic antibacterial activity against Klebsiella pneumoniae jefferson 1775 producing OXA-48 assessed as meropenem MIC at 8 ug/ml by broth microdilution method; format: functional; details: dose 8 µg/ml
[38] = test system: Pseudomonas aeruginosa; test: Synergistic antibacterial activity against Pseudomonas aeruginosa 715 assessed as meropenem MIC at 8 ug/ml by broth microdilution method; format: functional; details: dose 8 µg/ml
[39] = test system: Escherichia coli; test: Antibacterial activity against Escherichia coli DH10B transfected with pBC SK (-) KPC-3 by broth microdilution method; format: functional
[40] = test system: Escherichia coli; test: Antibacterial activity against Escherichia coli DH10B transfected with pBR322-catI-KPC-2 by broth microdilution method; format: functional

SMILES	T1/2 [1]	MIC [2]	MIC [3]	MIC [4]	MIC [5]	MIC [6]	MIC [7]	MIC [8]	MIC [9]	MIC [10]	MIC [11]	MIC [22]	MIC [23]	MIC [24]	MIC [25]	MIC [26]	MIC [27]	MIC [28]	MIC [29]	MIC [30]	other results
O=C(NNC(=O)[C@@H]1CC[C@@H]2CN1C(=O)N2OS(=O)(=O)O)[C@@H]1CCCNC1 [ZIDEBACTAM]	29 min	≤ 0.12 µg/mL	0.25 µg/mL	≤ 0.12 µg/mL	≤ 0.12 µg/mL	≤ 0.12 µg/mL	≤ 0.12 µg/mL	≤ 0.12 µg/mL	16 µg/mL	16 µg/mL	1 µg/mL	≤ 0.12 µg/mL	≤ 0.12 µg/mL	≤ 0.12 µg/mL	≤ 0.12 µg/mL	≤ 0.12 µg/mL	≤ 0.12 µg/mL	0.5 µg/mL	> 16 µg/mL	> 16 µg/mL	MIC [12]: ≤ 0.12 µg/mL; MIC [13]: ≤ 0.12 µg/mL; MIC [14]: ≤ 0.12 µg/mL; MIC [15]: ≤ 0.12 µg/mL; MIC [16]: ≤ 0.12 µg/mL; MIC [17]: ≤ 0.12 µg/mL; MIC [18]: > 16 µg/mL; MIC [19]: 4 µg/mL; MIC [20]: 16 µg/mL; MIC [21]: 8 µg/mL; MIC [31]: ≤ 0.12 µg/mL; MIC [32]: ≤ 0.12 µg/mL; MIC [33]: ≤ 0.12 µg/mL; MIC [34]: ≤ 0.12 µg/mL; MIC [35]: ≤ 0.12 µg/mL; MIC [36]: ≤ 0.12 µg/mL; MIC [37]: ≤ 0.12 µg/mL; MIC [38]: 8 µg/mL
O.O=C(NC1CCNCC1)[C@@H]1CC[C@@H]2CN1C(=O)N2OS(=O)(=O)O [RELEBACTAM]	46 min	≤ 0.12 µg/mL	0.25 µg/mL	≤ 0.12 µg/mL	≤ 0.12 µg/mL	4 µg/mL	2 µg/mL	2 µg/mL	> 16 µg/mL	> 16 µg/mL	2 µg/mL	≤ 0.12 µg/mL	≤ 0.12 µg/mL	0.25 µg/mL	≤ 0.12 µg/mL	≤ 0.12 µg/mL	≤ 0.12 µg/mL	1 µg/mL	> 16 µg/mL	> 16 µg/mL	MIC [39]: > 16 µg/mL; MIC [40]: > 16 µg/mL
N#C[C@@H]1CC[C@@H]2CN1C(=O)N2OS(=O)(=O)[O-].[Na+]	26 min	≤ 0.12 µg/mL	0.5 µg/mL	0.25 µg/mL	≤ 0.12 µg/mL	0.5 µg/mL	0.25 µg/mL	0.5 µg/mL	> 16 µg/mL	16 µg/mL	2 µg/mL	≤ 0.12 µg/mL	≤ 0.12 µg/mL	≤ 0.12 µg/mL	≤ 0.12 µg/mL	≤ 0.12 µg/mL	≤ 0.12 µg/mL	1 µg/mL	16 µg/mL	2 µg/mL	MIC [39]: > 16 µg/mL; MIC [40]: > 16 µg/mL; MIC [12]: ≤ 0.12 µg/mL; MIC [13]: 0.25 µg/mL; MIC [14]: ≤ 0.12 µg/mL; MIC [15]: 0.5 µg/mL; MIC [16]: 0.5 µg/mL; MIC [17]: ≤ 0.12 µg/mL; MIC [18]: > 16 µg/mL; MIC [19]: > 16 µg/mL; MIC [20]: 8 µg/mL; MIC [21]: 8 µg/mL; MIC [31]: ≤ 0.12 µg/mL; MIC [32]: ≤ 0.12 µg/mL; MIC [33]: ≤ 0.12 µg/mL; MIC [34]: ≤ 0.12 µg/mL; MIC [35]: ≤ 0.12 µg/mL; MIC [36]: ≤ 0.12 µg/mL; MIC [37]: ≤ 0.12 µg/mL; MIC [38]: 16 µg/mL
